Reference: ChEMBL document CHEMBL1124391, “Structure-activity relationships of novel vasopressin antagonists containing C-terminal diaminoalkanes and (aminoalkyl)guanidines” (J Med Chem, 1989)
Numbered stars: 1 amine (or outer) side, 2 acyl side, 3 side chain; on linkers, the order of the positions; unused ones are H or OH. Bridge positions count the residues as written; N and C are the ends. Square brackets hold non-standard residues; d marks the D form. Peptide text beside a SMILES is read from it. * marks the point of attachment. X1 = O=C(CC1(S[*:2])CCCCC1)[*:1]; Agmatine = N=C(N)NCCCCN*

Key:
[1] = target: Vasopressin V2 receptor (Rattus norvegicus) (UniProt Q00788); assay: Dose required to lower urine osmolality to 300 mOsm/kg in rat
How it was run: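 Male rats deprived of food and water overnight to reach a stable hydropenic state (raised plasma vasopressin, urine osmolality ≈1500 mOsm/kg H2O). Antagonist given at varying doses to groups of four rats. Urine volume and osmolality measured. The value is the dose that brings urine osmolality down to 300 mOsm/kg. Each determination averages four rats, and the reported value averages (n) determinations.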

[2] = target: Vasopressin V2 receptor (Sus scrofa) (UniProt P32307); assay: Inhibition constant for [3H]LVP binding to medullary membranes of pig kidney; type: tissue-based
How it was run: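 V2 receptor affinity measured on pig renal medullary membranes by competition with tritiated LVP, expressed as Kbind. Each determination averages triplicate tests, and the value averages (n) determinations.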

Vasopressin V2 receptor [3] = target: Vasopressin V2 receptor (Homo sapiens, UniProt P30518); assay: Inhibition constant for vasopressin-stimulated adenylate cyclase of medullary membranes of human kidney
How it was run: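 Human renal medullary membrane preparations used. Antagonism measured as inhibition of LVP-stimulated adenylate cyclase, expressed as Ki. Only selected analogues tested. Each determination averages triplicate tests, and the value averages (n) determinations.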

Vasopressin V2 receptor [4] = target: Vasopressin V2 receptor (Sus scrofa, UniProt P32307); assay: Inhibition constant for vasopressin-stimulated adenylate cyclase of medullary membranes of pig kidney
How it was run: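 Antagonism measured on pig renal medullary membranes as inhibition of LVP-stimulated adenylate cyclase, expressed as inhibition constant Ki. Each determination averages triplicate tests, and the value averages (n) determinations.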

Vasopressin V2 receptor (Homo sapiens, UniProt P30518), sequence (P30518 whole entry): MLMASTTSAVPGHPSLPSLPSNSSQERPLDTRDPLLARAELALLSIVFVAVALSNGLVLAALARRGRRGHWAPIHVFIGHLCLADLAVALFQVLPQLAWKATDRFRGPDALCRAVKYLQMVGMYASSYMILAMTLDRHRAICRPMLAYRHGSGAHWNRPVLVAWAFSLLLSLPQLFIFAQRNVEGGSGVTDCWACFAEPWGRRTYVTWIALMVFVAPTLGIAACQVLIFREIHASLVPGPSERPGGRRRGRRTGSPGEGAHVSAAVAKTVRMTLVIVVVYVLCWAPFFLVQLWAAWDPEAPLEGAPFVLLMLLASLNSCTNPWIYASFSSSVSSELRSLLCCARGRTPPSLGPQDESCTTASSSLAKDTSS
Vasopressin V2 receptor (Rattus norvegicus), sequence (Q00788 whole entry): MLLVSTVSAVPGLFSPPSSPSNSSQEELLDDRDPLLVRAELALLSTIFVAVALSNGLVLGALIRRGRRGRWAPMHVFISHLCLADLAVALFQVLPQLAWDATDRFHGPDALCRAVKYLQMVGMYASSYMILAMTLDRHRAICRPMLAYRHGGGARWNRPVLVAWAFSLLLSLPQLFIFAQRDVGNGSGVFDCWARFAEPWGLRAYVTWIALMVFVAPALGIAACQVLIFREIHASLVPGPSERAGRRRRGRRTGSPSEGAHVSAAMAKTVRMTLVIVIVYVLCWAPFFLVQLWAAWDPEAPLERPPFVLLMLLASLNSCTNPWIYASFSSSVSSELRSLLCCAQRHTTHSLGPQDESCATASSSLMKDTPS
Vasopressin V2 receptor (Sus scrofa, UniProt P32307), sequence (P32307 whole entry): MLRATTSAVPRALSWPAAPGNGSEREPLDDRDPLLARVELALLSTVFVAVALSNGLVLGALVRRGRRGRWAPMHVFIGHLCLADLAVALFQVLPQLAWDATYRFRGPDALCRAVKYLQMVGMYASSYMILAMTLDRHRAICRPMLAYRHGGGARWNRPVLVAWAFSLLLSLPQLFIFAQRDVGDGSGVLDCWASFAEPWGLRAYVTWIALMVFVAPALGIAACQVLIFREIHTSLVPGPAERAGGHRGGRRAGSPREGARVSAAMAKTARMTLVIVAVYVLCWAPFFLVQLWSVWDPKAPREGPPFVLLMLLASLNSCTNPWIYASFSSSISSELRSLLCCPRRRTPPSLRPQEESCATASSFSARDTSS
Vasopressin V2 receptor (Sus scrofa), sequence (P32307 whole entry): as above

| ED300 [1] [mg/kg] | K bind [2] [nM] | Ki (Vasopressin V2 receptor [3]) [nM] | Ki (Vasopressin V2 receptor [4]) [nM] | Compound |
| --- | --- | --- | --- | --- |
| 0.059 | 26 | 3.3 |  | CCOc1ccc(C[C@H]2NC(=O)CC3(CCCCC3)SSC[C@H](C(=O)N[C@H](CCCCN)C(N)=O)NC(=O)[C@@H](CC(N)=O)NC(=O)[C@H](C(C)C)NC(=O)[C@@H](Cc3ccccc3)NC2=O)cc1 |
|  |  | 3.7 | 6 | CCOc1ccc(C[C@H]2NC(=O)CC3(CCCCC3)SSC[C@@H](C(=O)N3CCC[C@H]3C(=O)NCCCCN=C(N)N)NC(=O)[C@H](CC(N)=O)NC(=O)[C@H](C(C)C)NC(=O)[C@H](Cc3ccccc3)NC2=O)cc1 ([dY](Et)FVNCP-Agmatine; linker N-5 via X1) |
